Source: PubChem BioAssay (several laboratories)
In the library only some 1.7% were active in any assay of this set; here they are far more common.
VIM-2 inhibitor – inhibitors of Pseudomonas aeruginosa VIM-2 metallo-beta-lactamase; purified VIM-2, nitrocefin hydrolysis, epi-absorbance fluorescence; inhibition, % at 5.6 µM; 290,000 compounds, 0.89% hits;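 active = inhibition above the mean of all tested compounds plus 3 SD, cutoff set per screening run, cut at about 7.5% in these data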;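 note: red hydrolysis product quenches plate fluorescence so inhibitors raise well fluorescence; 0% = enzyme with DMSO and 100% = DMSO without enzyme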
IMP-1 inh – inhibitors of Pseudomonas aeruginosa IMP-1 metallo-beta-lactamase; purified IMP-1, nitrocefin hydrolysis, epi-absorbance fluorescence; inhibition, % at 5.6 µM; 290,000 compounds, 0.45% hits;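 active = inhibition above the mean plus 3 SD of all compounds in the same screening run, cut at about 4.5% in these data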;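 note: 0% = IMP-1 with DMSO and 100% = DMSO wells lacking enzyme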
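system = purified recombinant IMP-1 beta-lactamase | amount = 0.2 nM IMP-1, as dispensed | medium = HEPES buffer pH 7.1 with ZnSO4 and Brij 35 | times = 25 °C, 15 min preincubation, 25 min reaction | detection = plate fluorescence quenching by hydrolysis product, ex 480/em 530 nm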
procasp3 activ – procaspase-3 (human) activation; 330,000 compounds, 0.11% hits; P42574; AID 463141; recombinant procaspase-3 D3A, Ac-DEVD-pNA absorbance 405 nm; activation, % at 8.5 µM;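 active = activation above the mean of all tested compounds plus 3 SD, cut at about 21% in these data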;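 note: 0% = DMSO alone and 100% = DMSO wells spiked with extra 5 µM PC-3 D3A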
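Technique: 405 nm absorbance of p-nitroaniline, reads at 0 and 120 min; Test system: Procaspase-3 D3A mutant; Incubation: 1 h enzyme-compound preincubation, then 2 h substrate reaction, 25 °C; Repeats: singlicate, each compound tested once; Benchmarks: low control DMSO wells, high control DMSO plus 5 µM PC-3 D3A.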
Neddylation inh – blocks human cullin neddylation. P61081+Q13564. TR-FRET cullin neddylation, biochemical. calls only at 25 µM. 360,000 compounds, 0.58% hits; in the data active = inhibition above about 36%
Target sequence (P61081 whole entry, looked up): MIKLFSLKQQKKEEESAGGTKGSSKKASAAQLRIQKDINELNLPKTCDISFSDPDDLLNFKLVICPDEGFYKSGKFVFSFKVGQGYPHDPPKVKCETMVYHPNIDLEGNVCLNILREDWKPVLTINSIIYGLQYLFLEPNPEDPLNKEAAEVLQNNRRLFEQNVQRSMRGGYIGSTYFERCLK
Target sequence (Q13564 whole entry, looked up): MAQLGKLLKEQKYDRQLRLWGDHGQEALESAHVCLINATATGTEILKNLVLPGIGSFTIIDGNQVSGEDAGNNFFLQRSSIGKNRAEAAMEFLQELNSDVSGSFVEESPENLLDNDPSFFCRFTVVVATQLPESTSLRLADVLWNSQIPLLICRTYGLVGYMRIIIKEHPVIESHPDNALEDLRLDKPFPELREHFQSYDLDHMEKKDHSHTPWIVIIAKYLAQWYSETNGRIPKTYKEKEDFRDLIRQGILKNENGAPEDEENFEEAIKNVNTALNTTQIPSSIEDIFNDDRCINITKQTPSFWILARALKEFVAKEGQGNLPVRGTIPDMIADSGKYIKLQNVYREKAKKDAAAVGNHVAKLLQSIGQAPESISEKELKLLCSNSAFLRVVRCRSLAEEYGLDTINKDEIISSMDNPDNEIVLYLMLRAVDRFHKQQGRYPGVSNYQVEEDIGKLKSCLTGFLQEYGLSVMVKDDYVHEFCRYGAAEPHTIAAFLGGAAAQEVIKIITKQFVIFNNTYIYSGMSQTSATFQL
PolyA inhibitor – blocks polyadenylation in yeast reporter cells; S. cerevisiae SKY197-pL101 polyadenylation reporter, beta-gal luminescence; efflux-impaired pdr1/pdr3 knockout yeast; score 100 = 6 SD above DMSO; activity score, % at 12 µM; 300,000 compounds, 0.02% hits; AID 1875;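 active = lowest replicate activity score at least 50, where 100 means six control SD above control mean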;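 note: yeast exposed to compound for 9 h at 30 °C; higher score means more reporter readthrough which indicates perturbed polyadenylation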
proCasp7 act – counter-screen for procaspase-3 activators: activators of human procaspase-7 | P55210 | recombinant procaspase-7, Ac-DEVD-pNA absorbance 405 nm; D23A/D198A/D206A triple mutant, cannot self-cleave; scale: DMSO 0, 5 µM enzyme 100 | activation, % at 8.5 µM | 330,000 compounds, 0.093% hits | AID 463210;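 active = percent activation above the screen-wide mean plus 3 SD, cut at about 25% in these data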
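Assay system: Uncleavable procaspase-7 mutant enzyme / Input: 2 µM procaspase-7 mutant as dispensed / Dosing: single nominal 8.5 µM compound dose, 0.8% DMSO final / Timing: 1 h enzyme–compound preincubation and 2 h substrate reaction, both 25 °C / Detection: p-Nitroaniline absorbance at 405 nm, read at 0 and 120 min / Replication: singlicate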
Active calls of the source: *; i = inactive; . = no result shown; + = active, no number; ! = a repeat was not active.

SMILES	VIM-2 inhibitor	IMP-1 inh	procasp3 activ	Neddylation inh	PolyA inhibitor	proCasp7 act
O=C(Cc1cc(=O)[nH][nH]1)N/N=C/c1c(Cl)cccc1Cl	2	7.5*!	-12	i	17	-6
O=C(/C=C/c1ccccc1)OCC(=O)c1c[nH]c2ccccc12	.	.	0	i	.	15
Cc1cccc(N(CC(N)=O)C2SC(=O)N(c3ccccc3)C2=O)c1 (stereo unspecified)	-2	6.6*	-3	i	8	-14
O=C(NNC(=O)c1ccccc1F)c1ccc2[nH]c(=O)c(=O)[nH]c2c1	-1	0	-3	i	-5	7
COc1ccc(Oc2nc(SC)nc3ccsc23)cc1	2	-2	2	i	-7	-4
OC[C@@H]1CN(Cc2ccc(Cl)cc2)C[C@H](n2cnc3c(Nc4ccccc4)ncnc32)O1	.	.	.	+	.	.
CC1=C(C(=O)OCc2ccccc2)C(c2cccc(F)c2)NC(=O)N1 (stereo unspecified)	0	0	1	i	-18	-3
c1ccc(-c2nc(N3CCOCC3)c3ccccc3n2)nc1	4	-11	-11	i	-13	-11
CSC1=N/C(=C\c2ccccc2)C(=O)N1C	-3	-2	-2	i	0	-7
CC1=CC(C)C(C(=O)O)C(C(=O)N2CCN(C)CC2)C1 (stereo unspecified)	9.3*	-2	4	i	3	3
COc1ccc2oc(C(=O)OC(C)C(=O)NC3(C#N)CCCCC3)c(C)c2c1 (stereo unspecified)	.	.	3	.	-6	3
CCCOP(=O)(c1ccc(N(C)C)cc1)C(Nc1ccccc1)c1ccc(C)cc1 (stereo unspecified)	-2	-3	13	i	59*	-2
Cc1c(C(=O)NCC2CCCO2)oc2ccc3c(c12)C(=O)CC(C)(C)O3 (stereo unspecified)	0	-2	-7	+	-14	0
Cc1cn(-c2cc(NC(=O)c3ccc(C)c(NC(=O)c4cccc(-c5cn[nH]c(=O)c5)c4)c3)cc(C(F)(F)F)c2)cn1	2	20*	3	i	1	2
CCOC(=O)N1CCC(NC(=O)c2cc3c(-c4ccccc4F)nn(C)c3s2)CC1	-1	-2	3	i	-19	3
Nc1nnc2cc(F)ccc2n1	.	.	.	i	.	.
CCc1nnc(N2CCN(c3ncnc4c3oc3ccccc34)CC2)s1	12*	-1	.	i	-22	.
CCOc1cc2c(cc1C=O)OC(C)C2 (stereo unspecified)	2	0	1	i	20	0
N=C1/C(=C\c2coc3ccccc3c2=O)C(=O)N=C2SC(c3ccncc3)=NN12	3	3	-9	i	24	-8
CN1CCN(C(=O)c2cc3cc(Cl)ccc3[nH]2)CC1	-2	-2	-7	i	-5	-6
Cc1cccc(C)c1NC(=O)CSc1nc(-c2ccco2)cc(C(F)(F)F)n1	-4	-2	4	i	1	0
CCN(c1ccc2c(c1)OCO2)S(=O)(=O)c1cc2c(cc1Br)CCN2C(=O)C1CC1	.	.	.	i	.	.
CCCCN(CCCNC(=O)c1ccc(CS(=O)(=O)c2ccc(OC)cc2)o1)Cc1ccccc1	-2	-1	3	i	6	6
CCc1ccc(CN(C)Cc2nc(-c3cccc(Cl)c3)no2)nc1	-3	0	4	i	-7	2
CCc1ccc(C(=O)Nc2cc(S(=O)(=O)N3CCOCC3)ccc2N2CCOCC2)cc1	.	.	-8	i	.	9
SMILES	VIM-2 inhibitor	IMP-1 inh	procasp3 activ	Neddylation inh	PolyA inhibitor	proCasp7 act
O=C(c1ccc(F)cc1)N1CCN(c2cnn(-c3ccccc3)c(=O)c2Cl)CC1	-2	-3	7	i	-6	-1
O=C(C1CC1)N1CCc2cc(S(=O)(=O)NCCCN3CCCCC3)ccc21	6	0	7	i	-3	0
COCc1ccc(C(=O)N2CCCC(N(C)CCc3ccc(OC)c(OC)c3)C2)s1 (stereo unspecified)	-3	-1	-1	i	0	6
Cc1nn(CCc2n[nH]c(=S)n2-c2ccc(F)c(Cl)c2)c(C)c1[N+](=O)[O-]	9.7*	-2	-16	i	-3	-6
Cc1ccc(S(=O)(=O)N2CCN(C(=O)CC3CCCC3)CC2)cc1	3	4.5*	4	i	17	0
Cc1coc2c(C)c3oc(=O)c(CCC(=O)NCCCN4CCOCC4)c(C)c3cc12	11*	-1	3	.	6	11
